Compound activity from PubChem BioAssay.
Sampled rows, rich in hits. Any-hit rate of the full collection: about 3.3%.
ABCB6 inh MLPCN: human ABCB6 transporter inhibition. Q9NP58. K562-ABCB6 porphyrin accumulation, flow cytometry, 1 h; hits give low values. fluorescence ratio to DMSO, % at 10 µM. hit rate 0.19% among 360,000. AID 602162;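 active = fluorescence ratio to DMSO below 75%, the collection mean minus 3 SD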;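 note: signal is porphyrin accumulated inside mitochondria; lower ratio means ABCB6 inhibition with less porphyrin fluorescence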
Target sequence (Q9NP58 whole entry, looked up): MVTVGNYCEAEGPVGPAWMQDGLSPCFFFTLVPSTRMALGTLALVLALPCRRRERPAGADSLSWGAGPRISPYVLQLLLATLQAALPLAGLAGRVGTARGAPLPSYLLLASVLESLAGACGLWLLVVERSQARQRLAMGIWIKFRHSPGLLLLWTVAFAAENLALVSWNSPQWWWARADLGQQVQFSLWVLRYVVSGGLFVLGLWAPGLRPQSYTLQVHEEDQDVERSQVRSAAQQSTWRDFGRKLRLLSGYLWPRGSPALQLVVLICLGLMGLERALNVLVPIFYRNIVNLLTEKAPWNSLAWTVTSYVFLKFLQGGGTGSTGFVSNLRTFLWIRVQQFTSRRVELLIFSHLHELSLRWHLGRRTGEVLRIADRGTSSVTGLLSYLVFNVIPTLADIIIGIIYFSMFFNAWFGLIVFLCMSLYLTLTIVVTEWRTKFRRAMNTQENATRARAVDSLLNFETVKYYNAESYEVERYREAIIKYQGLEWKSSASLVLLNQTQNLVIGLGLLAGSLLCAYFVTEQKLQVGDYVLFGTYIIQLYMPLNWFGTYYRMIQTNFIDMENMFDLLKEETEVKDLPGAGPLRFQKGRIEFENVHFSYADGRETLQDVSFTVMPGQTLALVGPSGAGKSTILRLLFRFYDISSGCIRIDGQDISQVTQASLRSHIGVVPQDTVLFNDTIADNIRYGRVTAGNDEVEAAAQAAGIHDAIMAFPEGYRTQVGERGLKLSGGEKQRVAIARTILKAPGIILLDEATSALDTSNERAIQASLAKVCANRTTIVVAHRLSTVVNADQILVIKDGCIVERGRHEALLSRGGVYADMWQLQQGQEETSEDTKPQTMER
STAT3 activator: activators of IL-6 induced STAT3 signaling; U3A cells, IL-6 STAT3-luciferase reporter, luminescence; 100% = signal with IL-6 EC80 alone; activation (% of control), % at 5.6 µM; hit rate 0.91% among 190,000;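 active = activation above the screen-wide mean of compound activation plus 3 SD, cut at about 130% in these data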
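Test system: Human STAT1-deficient U3A cells with stable STAT3-luciferase reporter | Also added: Interleukin-6, 33 ng/mL | Timing: Compound pre-incubation 1 h before IL-6, then 6 h stimulation at 37 °C | Technique: Luciferase reporter luminescence | Read-out: Percent of IL-6-only median luminescence | Benchmarks: IL-6-only wells as 100% reference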
GAA850 FXN act: activators of GAA850 frataxin (FXN) promoter; activation, % at 6 µM; AID 540364; hit rate 0.56% among 360,000; HEK293 lucGAA850 FXN promoter luciferase reporter, 24 h; percent of 10 µM SAHA response;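 active = activation above the average of all compounds screened plus 3 SD, cutoff fixed separately per campaign, cut at about 7.5% in these data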
AHR act: activates the human aryl hydrocarbon receptor; P35869; AHR-responsive luciferase reporter cells, luminescence; activation, % at 5 µM; hit rate 2.5% among 320,000; AID 2796; in the data active = activation above about 47%
Large screens that a line does not name were inactive.

COc1cccc(-n2cc3c(=O)n(C)c(=O)n(C)c3c2)c1	AHR act 59
O=C(CSc1nncc2ccccc12)Nc1ccccc1	none (no result: STAT3 activator)
CSc1ccccc1NC(=O)CSCc1nc2sc(C)c(C)c2c(=O)[nH]1	none (no result: STAT3 activator)
C/C(CC(=O)Nc1ccc2c(c1)OCCO2)=N\NC(=O)COc1ccc(C)cc1Br	none (no result: STAT3 activator)
Cn1c(CCNS(=O)(=O)c2ccccc2)nnc1SCc1cccnc1	none (no result: STAT3 activator)
O=C(COc1ccc(Cl)cc1)NCc1ccc(F)cc1	none (no result: STAT3 activator)
Nc1c(C(=O)N2CCOCC2)sc2nc3c(cc12)CCCC3	AHR act 49 (no result: STAT3 activator)
Cc1nc(-c2ccncc2)sc1C(=O)Nc1ccc(Br)cc1	AHR act 62.0
Cc1ccc2oc(-c3cccc(NC(=O)c4ccc(Br)o4)c3)nc2c1	AHR act 59.5
Cc1ccc(NNS(=O)(=O)c2ccc(C)cc2)cc1	STAT3 activator 135
COc1cc(-c2nc3ccc(C)cn3c2NCc2ccccc2)ccc1SC1CCCCC1	none (no result: STAT3 activator)
O=C(Cc1csc(Nc2nc(=S)[nH]c3ccccc23)n1)NCc1cccc(Cl)c1	none
COc1cc(-c2nnc(COC(=O)CSc3cc(C)c4ccccc4n3)o2)cc(OC)c1OC	none
CN(C)S(=O)(=O)c1ccc(C(=O)NCC(=O)N/N=C/c2ccccc2Cl)cc1	none
O=C(NCC(=O)N1CCN(c2ccccc2O)CC1)c1ccc(Br)o1	none (no result: STAT3 activator)
Cc1cc(C(=O)N/N=C/c2cc(Br)cc(Br)c2OC(=O)c2ccccc2)n[nH]1	none (no result: ABCB6 inh MLPCN, GAA850 FXN act)
COc1ccc(-c2cc(C(F)(F)F)c3c(n2)sc2c(O)cc(=O)[nH]c23)c(OC)c1	AHR act 69.8
COc1ccc2c(n1)Sc1nc3ccccc3nc1N2	AHR act 64 (no result: STAT3 activator)
CCc1cccc(CC)c1NC(=O)C1SC(=Nc2ccccc2C)C(c2nc3ccccc3s2)=C1N (stereo not given)	AHR act 53.9
Nc1nc(-c2ccc(Cl)cc2Cl)cn1N	AHR act 64.5
CCN(CC)c1ccc(/C=N/NC(=O)c2ccc(Br)o2)cc1	AHR act 88
COc1ccccc1OCCn1cc(/C=N/n2cnnc2)c2ccccc21	AHR act 49.4
COc1ccc(NC(=S)N(CCO)Cc2cc3c(C)cc(C)cc3[nH]c2=O)cc1	AHR act 59.1 (no result: STAT3 activator)
O=C(NCc1nc2ccccc2[nH]1)C1=C[C@@H](c2ccccc2)C[C@@H](OCCCCO)O1	AHR act 56.9 (no result: STAT3 activator)
Cc1cc(NC(=O)C2CC(=O)OC2c2ccccc2)no1 (stereo not given)	ABCB6 inh MLPCN 74.0
COc1ccc(C(=O)Nc2ccccc2C(=O)NC(Cc2ccc(O)cc2)C(=O)NNC(=O)c2ccncc2)cc1 (stereo not given)	none
c1cncc(-c2nc3cc4ccccc4cc3[nH]2)c1	AHR act 56
COc1ccc(-n2c(C)c(C)c3c(N)ncnc32)cc1	none (no result: STAT3 activator)
O=C1c2ccccc2C(=O)N1CCc1c[nH]c2ccc(O)cc12	none
S=C(Nc1ccccc1)Nc1cccc(Br)c1	none
CCN(CC(=O)Nc1c(F)cccc1F)C(=O)c1c(-c2ccccc2Cl)noc1C	none (no result: STAT3 activator, AHR act)
CC(NC(=O)/C(=C\c1ccco1)NC(=O)c1ccccc1Br)C(=O)O (stereo not given)	none
Cc1cc(OCC(=O)Nc2cccnc2)c2c(C)c(C)c(=O)oc2c1	AHR act 78.2 (no result: STAT3 activator)
Cc1ccc(NC(=S)Nc2ccccn2)cc1C	none (no result: STAT3 activator)
COc1ccccc1N=Nc1ccc(N)c(C)c1	AHR act 60 (no result: STAT3 activator)
CCCc1cc(=O)[nH]c(SCC(=O)Nc2nc(-c3ccccc3)cs2)n1	none
CCSc1ccccc1-c1nc(-c2ccncc2)no1	AHR act 65 (no result: STAT3 activator)
COc1ccc(NC(=O)C2CCCN2S(=O)(=O)c2ccc3c(c2)CCC(=O)N3)cc1 (stereo not given)	none
O=C/C(=C\Nc1ccc(Br)cc1)c1nc2ccccc2o1	AHR act 49
CCc1ccc(NC(=O)c2ccc3ncsc3c2)cc1	none (no result: ABCB6 inh MLPCN, GAA850 FXN act, AHR act)
Cc1cccc(NC(=O)CNC(=O)Cc2ccc3c(c2)OCCO3)c1C	none (no result: STAT3 activator)
S=c1[nH]nc(CCc2ccc(Cl)cc2)o1	none
O=C(Nc1ccc(/C=C/c2nc3ccccc3o2)cc1)c1c(F)cccc1F	AHR act 48.7
CCOc1ccccc1NC(=O)c1ccccc1-c1nc(-c2ccccc2OC)no1	AHR act 64
CCn1c(C)nc2cc(C(=O)NNC(=O)CCC3CCCC3)ccc21	none
O=C(CSc1nc2ccccc2[nH]1)Nc1nc(-c2ccc(Br)cc2)cs1	AHR act 48.0
CCOC(=O)c1c(NC(=O)Nc2ccccc2)sc(C)c1C	AHR act 48.5
COC(=O)c1ccc2c(c1)SC1=C(CCCC1=O)N2	AHR act 59.5
CCCc1cnc(Nc2nc(C(N)Cc3ccc(OC)cc3)cs2)nc1 (stereo not given)	none (no result: STAT3 activator, AHR act)
COc1ccc(CNC(=O)c2nc(S(=O)(=O)Cc3ccccc3)ncc2Cl)cc1	none (no result: STAT3 activator)
Cc1cc2nc(-c3ccc(SCC(=O)N4CCOCC4)nc3)[nH]c2cc1C	AHR act 59.7
c1ccc(-c2nnc(CN3CCCCC3)o2)cc1	none (no result: STAT3 activator)
Nc1nc(N)c(N=Nc2ccc(Cl)cc2)c(=O)[nH]1	none
CCN(CC)c1ccc(/C=C2\SC(=O)N(C(C)C)C2=O)o1	GAA850 FXN act 14 (no result: STAT3 activator)
COc1cccc(CN2C(=NC(=O)CCC3CCCC3)SC3CS(=O)(=O)CC32)c1 (stereo not given)	none (no result: STAT3 activator)
CNc1nc(N(C)C)nc(N(C)C)n1	STAT3 activator 135.7
OC(CNCc1ccccc1)Cn1ccc2ccccc21 (stereo not given)	none
CCc1c(C(=O)Nc2nnc(C3CC3)s2)csc1C	AHR act 67.3
CCCS(=O)(=O)N1CCCC(C(=O)NCCCN(C)c2ccccc2)C1 (stereo not given)	none
Cc1cccc(-c2nc(Nc3ccc(N4CCOCC4)cc3)c3ccccc3n2)c1	AHR act 56
CCCCCCSc1cc(-c2nc3cc(C)ccn3c2NC2CCCCC2)ccc1OC	none (no result: STAT3 activator)
COc1ccc(-c2nc3cnccn3c2NCc2ccccc2)cc1SC1CCCCC1	AHR act 50 (no result: STAT3 activator)
CC(=O)Nc1ccc(/C=C/c2nc3ccccc3o2)cc1	none (no result: STAT3 activator)
CCOC(=O)c1c(NC(=O)CN2C(=O)NC(C)(c3ccc(Cl)cc3)C2=O)sc(C(=O)NC)c1C (stereo not given)	none
Cn1c(SCC(=O)Nc2ccc(N3CCOCC3)cc2)nnc1-c1ccccc1	none
CN(C)/C=C1/Oc2c(ccc3ccccc23)C1=O	AHR act 65.8
Cn1nc(CC(=O)Nc2ccc(N3CCN(C(=O)OC(C)(C)C)CC3)cc2)c2ccccc2c1=O	ABCB6 inh MLPCN 30.0
Cc1ccc(S(=O)(=O)N2CCOCC2)cc1NC(=O)CN1C(=O)NC2(CCCC2)C1=O	none (no result: STAT3 activator)
CCOc1ccc(S(=O)(=O)N2CN(c3cccc(C(C)=O)c3)c3nc4ccccc4nc32)cc1	AHR act 56 (no result: STAT3 activator)
COC(=O)c1ccccc1NC1=C/C(=N\S(=O)(=O)c2ccc(C(=O)O)cc2)c2ccccc2C1=O	AHR act 62 (no result: STAT3 activator)
CCNc1nc(NC(C)C)nc(SCCOc2ccc(C)cc2)n1	AHR act 47.1
